# The other results are listed elsewhere or left out. A number with no mark means an inactive call.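 The calls were made as follows: active = mean inhibition of triplicate wells above the hit cutoff set in the primary screen (cut at about 17% in these data); inactive = the rest.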
# Biological target: Neuropeptide Y receptor type 2 (Homo sapiens) (UniProt P49146)
# Assay: NPY-Y2 receptor antagonists, retest of hits, confirmation, HEK293-CNG cells, membrane potential fluorescence, triplicate (AID 1257);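 also: 0% = DMSO with NPY challenge and 100% = BIIE0246 high control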
# Conditions: HEK293 NPY-Y2 CNG channel, at 2.8 µM, hits give high values
# Summary of the method: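 assay system = NPY-Y2 HEK293-CNG cells | times = NPY exposure 60 min at room temperature | technique = voltage-sensitive dye fluorescence | read-out = 30-min to baseline fluorescence ratio, control-normalized | control set = high BIIE0246, low DMSO | repeats = three replicates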
# Sequence of Neuropeptide Y receptor type 2 (Homo sapiens) (P49146 whole entry, looked up): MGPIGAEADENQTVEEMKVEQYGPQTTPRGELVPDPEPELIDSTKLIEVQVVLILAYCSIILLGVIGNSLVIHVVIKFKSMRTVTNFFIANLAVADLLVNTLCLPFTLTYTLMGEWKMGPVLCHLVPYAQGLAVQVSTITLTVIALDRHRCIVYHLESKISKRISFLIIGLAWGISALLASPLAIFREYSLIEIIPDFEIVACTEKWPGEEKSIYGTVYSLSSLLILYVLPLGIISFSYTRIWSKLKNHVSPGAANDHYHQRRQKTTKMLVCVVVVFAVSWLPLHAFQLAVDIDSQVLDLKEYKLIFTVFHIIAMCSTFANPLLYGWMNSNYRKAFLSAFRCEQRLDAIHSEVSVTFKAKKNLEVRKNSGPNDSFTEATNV
smiles,measurement,value
O=C(COC(=O)c1ccccc1)Nc1ccc(Cl)cc1C(=O)c1ccccc1,inhibition,15.9%

# From PubChem BioAssay AID1257 (The Scripps Research Institute Molecular Screening Center, 2008)
